Reference: ChEMBL document CHEMBL1141083, “Development of human calcitonin gene-related peptide (CGRP) receptor antagonists. 1. Potent and selective small molecule CGRP antagonists. 1-[N2-[3,5-dibromo-N-[[4-(3,4-dihydro-2(1H)-oxoquinazolin-3-yl)-1-piperidinyl]carbonyl]-D-tyrosyl]-l-lysyl]-4-(4-pyridinyl)piperazine: the first CGRP antagonist …” (J Med Chem, 2005)

What was measured:
[1] = target: T1, Calcitonin gene-related peptide type 1 receptor (Homo sapiens, UniProt O60894+Q16602); experiment: Affinity against human calcitonin gene related peptide receptor (1 uM) expressed in SK-N-MC cells using [125I]-CGRP as radioligand after 180 minutes of incubation at pH 7.40; type: cell-based
T1 sequence (Q16602 whole entry, one chain of several): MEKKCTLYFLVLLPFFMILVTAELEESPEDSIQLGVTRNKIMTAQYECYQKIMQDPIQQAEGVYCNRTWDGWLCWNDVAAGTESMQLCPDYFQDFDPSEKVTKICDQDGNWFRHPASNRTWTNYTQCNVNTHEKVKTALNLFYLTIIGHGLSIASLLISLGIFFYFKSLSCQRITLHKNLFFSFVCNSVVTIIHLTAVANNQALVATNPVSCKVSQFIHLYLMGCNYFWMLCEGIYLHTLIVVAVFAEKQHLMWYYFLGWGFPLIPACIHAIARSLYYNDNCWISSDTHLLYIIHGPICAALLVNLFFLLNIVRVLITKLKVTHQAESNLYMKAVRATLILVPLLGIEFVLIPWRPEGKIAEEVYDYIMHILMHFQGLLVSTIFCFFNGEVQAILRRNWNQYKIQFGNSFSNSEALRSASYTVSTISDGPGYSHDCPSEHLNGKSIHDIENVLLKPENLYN
Method in brief: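 SK-N-MC cell membranes, frozen at -80 °C in Tris/BSA/bacitracin buffer, then diluted 1:10 in assay buffer (50 mM Tris, 150 mM NaCl, 5 mM MgCl2, 1 mM EDTA, pH 7.40). Filtered, gamma counted, nonspecific binding with 1 μM human α-CGRP. IC50 by one-site nonlinear regression; at least three experiments in triplicate.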

[2] = target: Calcitonin gene-related peptide type 1 receptor (Rattus norvegicus, UniProt Q63118); experiment: Affinity against calcitonin gene related peptide receptor (1 uM) in rat spleen using [125I]CGRP as radioligand after 180 minutes of incubation at pH 7.40; type: tissue-based
Calcitonin gene-related peptide type 1 receptor (Rattus norvegicus, UniProt Q63118), sequence (Q63118 whole entry): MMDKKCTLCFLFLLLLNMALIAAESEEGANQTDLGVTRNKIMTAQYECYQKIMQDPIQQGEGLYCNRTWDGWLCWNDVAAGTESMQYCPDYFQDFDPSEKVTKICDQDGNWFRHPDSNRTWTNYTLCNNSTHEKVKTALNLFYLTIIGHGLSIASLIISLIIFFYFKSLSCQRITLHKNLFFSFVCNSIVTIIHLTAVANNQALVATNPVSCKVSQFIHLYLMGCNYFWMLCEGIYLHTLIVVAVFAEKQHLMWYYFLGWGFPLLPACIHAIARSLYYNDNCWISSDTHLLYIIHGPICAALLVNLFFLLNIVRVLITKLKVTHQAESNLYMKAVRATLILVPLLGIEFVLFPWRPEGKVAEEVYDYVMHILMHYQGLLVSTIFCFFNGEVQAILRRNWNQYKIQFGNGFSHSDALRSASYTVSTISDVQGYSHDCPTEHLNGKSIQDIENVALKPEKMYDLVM
Method in brief: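 Membrane homogenates of marmoset or rat spleen, diluted 1:10 in assay buffer (50 mM Tris, 150 mM NaCl, 5 mM MgCl2, 1 mM EDTA, pH 7.40). Incubated 180 min at ambient temperature with 50 pM 125I-CGRP and increasing test concentrations, then filtered on PEI-treated GF/B filters and gamma counted. Nonspecific binding defined with 1 μM human α-CGRP. IC50 from one-site nonlinear regression.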

[3] = target: T1, Calcitonin gene-related peptide type 1 receptor; experiment: Antagonistic activity against calcitonin gene related peptide receptor determined by measuring the formation of cyclic AMP in SK-N-MC cells; type: functional, cell-based; conditions: read-out: pA2 (converted)

| SMILES | IC50 [1] [µM] | IC50 [2] [nM] | Kb [3] [nM] |
| --- | --- | --- | --- |
| COc1ccccc1N1CCN(C(=O)N[C@@H](Cc2cc(Br)c(O)c(Br)c2)C(=O)N[C@H](CCCCN)C(=O)N2CCN(c3ccncc3)CC2)CC1 | 0.226 | – | – |
| NCCCC[C@@H](NC(=O)[C@H](Cc1cc(Br)c(N)c(Br)c1)NC(=O)CCCc1ccccc1)C(=O)N1CCN(c2ccccc2)CC1 | > 300 | – | – |
| NCCCC[C@H](NC(=O)[C@@H](Cc1cc(Br)c(O)c(Br)c1)NC(=O)CCCc1ccccc1)C(=O)NCCc1ccccc1 | > 300 | – | – |
| NCCCC[C@@H](NC(=O)[C@H](Cc1cc(Br)c(N)c(Br)c1)NC(=O)CCc1ccccc1)C(=O)NCCc1ccccc1 | 196 | – | – |
| COc1ccccc1CCNC(=O)N[C@@H](Cc1cc(Br)c(O)c(Br)c1)C(=O)N[C@H](CCCCN)C(=O)N1CCN(c2ccncc2)CC1 | 1 | – | – |
| NCCCC[C@@H](NC(=O)[C@H](Cc1cc(Br)c(N)c(Br)c1)NC(=O)CCCc1ccccc1)C(=O)N1CCN(c2ccncc2)CC1 | 10.3 | – | – |
| COc1ccccc1CCNC(=O)N[C@@H](Cc1cc(Br)c(O)c(Br)c1)C(=O)N[C@H](CCCCN)C(=O)NCCc1ccccc1 | 13 | – | – |
| COc1cccc(CCNC(=O)N[C@@H](Cc2cc(Br)c(O)c(Br)c2)C(=O)N[C@H](CCCCN)C(=O)N2CCN(c3ccncc3)CC2)c1 | 0.2 | 70500 | 126 |
| NCCCC[C@H](NC(=O)[C@H](Cc1cc(Br)c(O)c(Br)c1)NC(=O)CCCc1ccccc1)C(=O)NCCc1ccccc1 | > 300 | – | – |
| NCCCC[C@@H](NC(=O)[C@H](Cc1cc(Br)c(O)c(Br)c1)NC(=O)N1CCC(N(C(N)=O)c2ccccc2)CC1)C(=O)N1CCN(c2ccncc2)CC1 | 0.0047 | – | 0.794 |
| NCCCC[C@@H](NC(=O)[C@@H](Cc1cc(Br)c(O)c(Br)c1)NC(=O)CCCc1ccccc1)C(=O)NCCc1ccccc1 | > 300 | – | – |
| NCCCC[C@@H](NC(=O)[C@H](Cc1cc(Br)c(O)c(Br)c1)NC(=O)N1CCC(n2c(O)nc3ccccc32)CC1)C(=O)N1CCN(c2ccncc2)CC1 | 0.0002 | 56.7 | 0.0794 |
| NCCCC[C@@H](NC(=O)[C@H](Cc1cc(Br)c(O)c(Br)c1)NC(=O)N1CCC(n2cc(-c3ccccc3)[nH]c2=O)CC1)C(=O)N1CCN(c2ccncc2)CC1 | 5e-05 | – | – |

Continued, values first:

| IC50 [1] [µM] | IC50 [2] [nM] | Kb [3] [nM] | SMILES |
| --- | --- | --- | --- |
| 0.25 | – | – | COc1ccccc1C1CCN(C(=O)N[C@@H](Cc2cc(Br)c(O)c(Br)c2)C(=O)N[C@H](CCCCN)C(=O)N2CCN(c3ccncc3)CC2)CC1 |
| > 300 | – | – | NCCCC[C@@H](NC(=O)[C@H](Cc1cc(Br)c(N)c(Br)c1)NC(=O)CCCc1ccccc1)C(=O)N1CCNCC1 |
| – | 6.4 | – | NCCCC[C@@H](NC(=O)[C@H](Cc1cc(Br)c(O)c(Br)c1)NC(=O)N1CCC(N2Cc3ccccc3NC2=O)CC1)C(=O)N1CCN(c2ccncc2)CC1 |
| 17 | – | – | NCCCC[C@@H](NC(=O)[C@H](Cc1cc(Br)c(O)c(Br)c1)NC(=O)CCCc1ccccc1)C(=O)NCCc1ccccc1 |
| 0.044 | – | 10 | NCCCC[C@@H](NC(=O)[C@H](Cc1cc(Br)c(O)c(Br)c1)NC(=O)N1CCC(n2c(=O)oc3ccccc32)CC1)C(=O)N1CCN(c2ccncc2)CC1 |
| 50 | – | – | NCCCC[C@@H](NC(=O)[C@H](Cc1cc(Br)c(N)c(Br)c1)NC(=O)CCCc1ccccc1)C(=O)Nc1ccccc1 |
| 40 | – | – | NCCCC[C@@H](NC(=O)[C@H](Cc1cc(Br)c(N)c(Br)c1)NC(=O)CCCc1ccccc1)C(=O)NCCc1ccccc1 |
